High-throughput results (PubChem)
Hits are enriched below; roughly 1.5% of the tested compounds scored in any of these assays.
APJ agonist – agonists of human APJ apelin receptor | P35414 | CHO-K1 APJ PathHunter beta-arrestin, luminescence; 0% DMSO wells, 100% apelin | activation, % at 20 µM | actives 0.11% (n = 330,000) | AID 2520;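 active means activation more than six SD over the plate average, tested at 20 µM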;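 further: 0% = DMSO alone and 100% = apelin-13 at 10 nM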
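Test system: CHO-K1 APJ beta-arrestin complementation cell line. Amount: cell density 1000 per well. Controls: DMSO negative, 10 nM Apelin-13 positive. Signal: luminescent beta-gal fragment complementation, chemiluminescent substrate. Read-out basis: agonist-driven arrestin binding to APJ. Timing: compound stimulation 90 min at 25 °C, detection 60 min.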
APJ antag – blocks the human apelin receptor APJ; P35414; CHO-K1 APJ beta-arrestin complementation, luminescence; inhibition, % at 20 µM; actives 0.32% (n = 330,000); AID 2521;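 active means inhibition above about 40% at 20 µM, limit read from the data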;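 further: cells challenged with 10 nM apelin-13 agonist together with compound; plate controls were apelin-13 plus DMSO wells for no effect and DMSO wells lacking apelin-13 for full effect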
EBI2 block – blocks human EBI2 receptor beta-arrestin signaling; EBI2 beta-arrestin recruitment, luminescence, 7a,25-OHC stimulated; P32249; actives 0.81% (n = 360,000); inhibition, % at 5 µM; in the data active means inhibition above about 38%;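 further: enzyme fragment complementation signal reports receptor beta-arrestin coupling in cells; 0% = agonist plus DMSO wells and 100% = wells without agonist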
CXCR6 inh – CXCR6 (human) receptor inhibition; O00574; CHO-K1 PathHunter CXCR6 beta-arrestin, luminescence; inhibition, % at 20 µM; actives 0.36% (n = 360,000); AID 602244; in the data active means inhibition above about 34%, passing the limit was not always enough;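 further: antagonist mode with CXCL16 agonist at 10 nM final; 0% = 10 nM CXCL16 with DMSO and 100% = unstimulated wells without agonist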
CCR6 antag – antagonists of human CCR6 receptor | P51684 | CHO-K1 CCR6 PathHunter beta-arrestin, luminescence, CCL20-stimulated | inhibition, % at 20 µM | actives 0.49% (n = 340,000) | AID 493098;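 active means compounds whose inhibition of the agonist-driven luminescence signal at 20 µM reaches about 50%, limit read from the data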;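 further: cells stimulated with CCL20 at 14 nM final; plate controls were DMSO with CCL20 for no effect and DMSO without agonist for full effect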
Target sequence (P51684 whole entry, looked up): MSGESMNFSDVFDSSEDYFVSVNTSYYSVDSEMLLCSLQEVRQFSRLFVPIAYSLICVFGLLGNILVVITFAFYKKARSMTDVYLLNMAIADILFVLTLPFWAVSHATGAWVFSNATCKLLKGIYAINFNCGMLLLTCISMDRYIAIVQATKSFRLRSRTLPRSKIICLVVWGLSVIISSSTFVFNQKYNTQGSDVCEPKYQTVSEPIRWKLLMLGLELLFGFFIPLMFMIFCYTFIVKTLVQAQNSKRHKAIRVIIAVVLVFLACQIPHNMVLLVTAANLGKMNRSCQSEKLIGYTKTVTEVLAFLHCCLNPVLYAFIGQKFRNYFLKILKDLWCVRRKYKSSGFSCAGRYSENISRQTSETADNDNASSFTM
CXCR6 antag conf – CXCR6 antagonism confirmation, single concentration. shares compounds with CXCR6 inh. CHO-K1 CXCR6 PathHunter beta-arrestin, luminescence. inhibition, % at 20 µM. actives 65% (n = 700). AID 602409;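 active means mean inhibition over four retests above 40%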;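 further: receptor stimulated with 10 nM CXCL16 agonist; beta-galactosidase fragment complementation upon beta-arrestin recruitment to receptor; plate controls were CXCL16 plus DMSO for no effect and DMSO without CXCL16 for full effect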
EBI2 antag conf – EBI2 (human) antagonism, single concentration confirmation. shares compounds with EBI2 block. EBI2 beta-arrestin luminescence, 7a,25-OHC antagonism. inhibition, % at 5 µM. actives 29% (n = 2,400);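 active means inhibition of at least 50%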
EBI2 agonist – activates EBI2, counter-screen for EBI2 antagonists | shares compounds with EBI2 block | 2,400 tested, under 10 active | EBI2-expressing cells, agonist mode, luminescence, 60 min; 0% vehicle, 100% 7α,25-dihydroxycholesterol control | activation, % at 5 µM;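 active means activation of at least 50%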
bGal counter – beta-galactosidase inhibition counter-screen; AID 652176; purified beta-galactosidase, luminescent Galacton Star, 15 min; shares compounds with EBI2 block; inhibition, % at 5 µM; actives 1% (n = 2,400);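 active means replicate-average signal at least 3 plate SD below neutral wells, shown as high inhibition, flagging enzyme-inhibiting false positives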;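 further: 0% = DMSO wells with enzyme and 100% = wells lacking enzyme; higher means stronger loss of beta-gal luminescence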
* hit, by the source's call; / = no result shown.

SMILES	APJ agonist	APJ antag	EBI2 block	CXCR6 inh	CCR6 antag	CXCR6 antag conf	others
CCC(C)Nc1nc(Cl)nc(N(C#N)CN2C(=O)c3ccccc3S2(=O)=O)n1 (stereo not given)	-2	1	10	22	-2	/
O=C(COc1ccccc1)NCC(=O)N/N=C/c1ccc(Br)cc1	8	-3	38*	-4	8	/	EBI2 antag conf=14;EBI2 agonist=-1;bGal counter=-13
CC(CCc1ccccc1)NC(=O)C1CCCN(C(=O)c2cc3sccc3n2C)C1 (stereo not given)	-4	-10	60*	-4	11	/	EBI2 antag conf=29;EBI2 agonist=0;bGal counter=-11
CC1N(O)C(c2ccc(Cl)cc2Cl)N(O)C1(C)C (stereo not given)	-1	-5	-3	4	46	/
O=C(COC(=O)c1ccc(Cl)c(S(=O)(=O)N2CCCCCC2)c1)NCc1ccccc1	/	/	5	2	/	/
COc1ccc(N2CCN(C(=O)c3csc4ccccc34)CC2)cc1	-4	9	53*	-2	15	/	EBI2 antag conf=39;EBI2 agonist=0;bGal counter=10
NC[C@H](Cc1ccccc1)NCCCCC1CCCCC1	-5	8	-9	-5	0	/
CCN=c1scc(-c2ccc3c(c2)NC(=O)CO3)n1N=C1CCCC1	-1	15	-1	2	16	/
COc1ccc(OC2CCN(C(=O)Nc3ccc(C)cc3)CC2)cc1	-2	-22	83*	-12	3	/	EBI2 antag conf=61*;EBI2 agonist=2;bGal counter=3
Cc1ccc(NCC(=O)c2ccc([N+](=O)[O-])cc2)cc1	9	-13	15	-3	-4	/
Cc1ccc(S(=O)(=O)NC(=O)C2(C)CCN2C(=O)c2ccccc2)nc1 (stereo not given)	/	/	-1	-1	/	/
CC1(C)CC(=O)C(=Cc2cn(-c3ccccc3)nc2-c2ccccc2)C(=O)C1	7	-6	38	-12	-30	/
CN1C(=O)CC(C(=O)O)SC1=Nc1cc(Cl)cc(Cl)c1 (stereo not given)	3	-8	-7	-2	-2	/
NNc1ccc2c(C(F)(F)F)cc(C(F)(F)F)nc2n1	-5	10	-5	26	44	/
Cc1cc(N2C(=O)C(O)=C(C(=O)c3cc4ccccc4o3)C2c2cccc(Br)c2)no1 (stereo not given)	-3	31	11	5	4	/
Cc1cc(C(=O)CSc2nc(N)cc(=O)[nH]2)c(C)n1CC1CCCO1 (stereo not given)	-8	3	3	0	2	/
O=C1C(=C(I)I)c2ccccc2-c2ccccc21	/	/	-21	43*	/	39
O=C1C=C(c2ccc(-c3ccccc3)c(F)c2)C[C@@H](c2ccc(Cl)cc2)C1	-2	0	38	-9	12	/
Cc1ccc(-n2nnnc2-c2ccccc2Br)cc1	0	-5	38*	2	-1	/	EBI2 antag conf=45;EBI2 agonist=-2;bGal counter=-17
O=c1[nH]cc(C=NNc2ccccc2)c(=O)[nH]1	/	/	-7	-6	/	/
COCCNc1nc(NCCOc2ccccc2Cl)c2sc(-c3ccccc3)cc2n1	/	/	40*	16	/	/	EBI2 antag conf=23;EBI2 agonist=-2;bGal counter=-3
COCCOC(=O)C(C#N)c1nc2ccccc2nc1N1CCN(Cc2ccccc2)CC1 (stereo not given)	-4	9	29	14	36	/
O=C1C=C(O)c2[nH]c(=O)ccc2C1=O	/	/	-42	-5	11	/
O=C(CCCN1C(=O)c2ccccc2C1=O)Nc1ccccc1C(=O)N1CCOCC1	1	11	-5	66*	34	10
Cc1ccc(/C=C/C(=O)N2CCN(S(=O)(=O)c3cccs3)CC2)o1	-1	-9	20	-5	1	/
SMILES	APJ agonist	APJ antag	EBI2 block	CXCR6 inh	CCR6 antag	CXCR6 antag conf	others
S=C(Nc1ccccc1)Nc1ccccn1	/	/	-2	5	/	/
Cc1ccc(NC(=S)NNc2ncc(C(F)(F)F)cc2Cl)cc1	-2	-18	42*	78*	90*	58*	EBI2 antag conf=33;EBI2 agonist=-1;bGal counter=15
COc1ccc(-c2c(C(=O)c3ccccc3)[nH]c(N)c2C(=O)c2ccc(Br)cc2)cc1OC	/	/	42*	61*	/	65*	EBI2 antag conf=41;EBI2 agonist=-2;bGal counter=0
N#CC(C(=S)Nc1ccccc1)c1nc2ccccc2[nH]1 (stereo not given)	-3	24	2	-4	30	/
Cc1cc(C)nc(N/N=C/C2=C(O)CC(c3ccc(F)cc3)CC2=O)n1 (stereo not given)	-13	23	57*	60*	78*	26	EBI2 antag conf=67*;EBI2 agonist=-5;bGal counter=-5
COc1cccc(-c2cc(C(=O)N3CCN(S(=O)(=O)c4ccc(Br)cc4)CC3)[nH]n2)c1	5	-11	57*	-4	14	/	EBI2 antag conf=38;EBI2 agonist=1;bGal counter=11
Cc1n[nH]c(=S)n(NC(=O)CC(=O)Nn2c(=S)[nH]nc(C)c2=O)c1=O	-2	10	44*	103*	/	115*	EBI2 antag conf=22;EBI2 agonist=-4;bGal counter=17*
CC1C(=O)N(Cc2cn(Cc3ccco3)nn2)CCS(=O)(=O)N1Cc1ccc(-c2ccc(Cl)c(Cl)c2)cc1 (stereo not given)	/	/	11	67*	/	-16
COc1ccc(C(=O)/C(=C\c2ccco2)N2C=CC=CC2=C(C#N)C#N)cc1	-8	86*	54*	84*	100*	103*
COc1cccc(C(=O)N2CCN(C(=O)COc3ccc4ccccc4c3)CC2)c1	-4	-7	95*	1	-3	/	EBI2 antag conf=78*;EBI2 agonist=1;bGal counter=8
COc1cc(/C=C/C(=O)c2ccc(Cl)s2)cc(OC)c1O	-2	31	45*	37	48	/	EBI2 antag conf=33;EBI2 agonist=-2;bGal counter=4
COc1cccc(-c2cc(C(=O)N3CCN(C(c4ccccc4)c4ccccc4)CC3)no2)c1	-1	-6	87*	11	13	/	EBI2 antag conf=81*;EBI2 agonist=1;bGal counter=-6
CCCSc1ccc(-c2nn(-c3ccccc3)cc2/C=C(/C#N)C(=O)N2CCOCC2)cc1	0	-16	50*	9	20	/	EBI2 antag conf=32;EBI2 agonist=1;bGal counter=0
CCOC(=O)N1CCN(c2ncnc3c2[nH]c2ccc(F)cc23)CC1	8	-7	4	-13	11	/
O=C(Nc1nccs1)c1sc2cc(Cl)ccc2c1Cl	-6	31	16	67*	73*	76*
COC(=O)c1ccc2c(c1)C(C)(C)C(/C=C/c1ccc(OC)c(OC)c1OC)=[N+]2C	-2	2	21	77*	56*	102*
Cc1ccc(S(=O)(=O)NCC(=O)NCC(=O)NCCc2ccc(Cl)cc2)cc1C	/	/	-2	-12	/	/
Cc1cc(O)ccc1C1(c2ccc(O)cc2C)OC(=O)c2ccccc21	2	5	-12	5	28	/
COc1ccc(CNC(=O)c2cc(=O)c3cc(C)c(C)cc3o2)cc1	-5	-5	56*	-5	2	/	EBI2 antag conf=38;EBI2 agonist=1;bGal counter=5
